Measurements from different studies.
Compare with care: the assays were run in different laboratories.
KIT: Mast/stem cell growth factor receptor Kit (KIT, Homo sapiens, UniProt P10721)
KIT D816H: Mast/stem cell growth factor receptor Kit (KIT, Homo sapiens, UniProt P10721, D816H)
KIT D816V: Mast/stem cell growth factor receptor Kit (KIT, Homo sapiens, UniProt P10721, D816V)
KIT V559D: Mast/stem cell growth factor receptor Kit (KIT, Homo sapiens, UniProt P10721, V559D)
KIT T670I/V559D: Mast/stem cell growth factor receptor Kit (KIT, Homo sapiens, UniProt P10721, T670I/V559D)
KIT L576P: Mast/stem cell growth factor receptor Kit (KIT, Homo sapiens, UniProt P10721, L576P)

The remaining binding of `CC1=C(C#N)[C@@H](c2ccc3[nH]nc(C)c3c2)C(C#N)=C(c2ccc(Cl)cc2)N1` is reported as 95.4% (KIT; cell-free assay; competition with immobilised ligand; 1 µM).
For `CNC(=O)[C@@H]1CC[C@@H](n2c(-c3ccc4cnccc4c3)nc3ccc(C(=O)NCc4cccc(C(N)=O)c4)cc32)C1`, the remaining binding was 100% (KIT D816H; binding; competition with immobilised ligand; 1 µM).
`c1cnn2ncc(-c3ccnc(N4CCC45COC5)n3)c2c1` gave a remaining binding of 93% (KIT D816V; binding; 1 µM).
`C[C@@H](c1cccc(C#N)c1)n1cc(Cl)cc(C(N)=O)c1=N` gave a remaining binding of 93% (KIT V559D; cell-free assay; competition with immobilised ligand; 1 µM).
With `CN(C)c1ncc(F)c(-c2cnn3ncccc23)n1` the remaining binding was 91% (KIT D816V; binding; 1 µM).
With `O=C(Nc1cnc(Oc2ccc(F)cc2)nc1)N1CCc2ncccc2[C@@H]1c1ccc(F)cc1` the remaining binding was 84% (KIT T670I/V559D; cell-free assay; competition with immobilised ligand; 1 µM).
For `C[C@H]1CCN(c2nccc(-c3cnn4ncccc34)n2)C1`, the remaining binding was 67% (KIT L576P; binding; 1 µM).
`O=C(c1ccc(Nc2ncc(Cl)c(-c3cc4ccccc4s3)n2)cc1)N1CCC(N2CCCC2)CC1` has a remaining binding of 22% (KIT D816H; binding; competition with immobilised ligand; 1 µM).
For `COc1cnc(Nc2cccc(S(N)(=O)=O)c2)nc1N1CCN(c2ccccc2)CC1`, the remaining binding was 97% (KIT T670I/V559D; binding; competition with immobilised ligand; 1 µM).
With `CN(CCCC(F)(F)F)c1nccc(-c2cnn3ncccc23)n1` the remaining binding was 100% (KIT V559D; binding; 1 µM).
With `COc1ccc2c(c1)O[C@H](c1ccc(OC)c(OC)c1)C[C@@H]2NC(=O)C1(c2ccc3c(c2)OC(F)(F)O3)CC1` the remaining binding was 100% (KIT; cell-free assay; competition with immobilised ligand; 1 µM).
`N[C@@H]1CCN(c2nccc(-c3cnn4ncccc34)n2)C1` has a remaining binding of 100% (Mast/stem cell growth factor receptor Kit (KIT, Homo sapiens, UniProt P10721, A829P); binding; 1 µM).
The remaining binding of `O=C(NCC1CCOCC1)c1n[nH]cc1NC(=O)c1c(F)cccc1F` is reported as 100% (KIT T670I/V559D; binding; competition with immobilised ligand; 1 µM).
For `O=C(c1ccc(Nc2nccc(-c3cc4ccccc4s3)n2)cc1)N1CCC(N2CCCC2)CC1`, the remaining binding was 8.6% (KIT L576P; binding; competition with immobilised ligand; 1 µM).
For `C[C@@H]1CN(c2cc(-c3n[nH]c4ccc(OC5(C)CC5)cc34)ncn2)C[C@H](C)O1`, the remaining binding was 100% (KIT V559D; cell-free assay; competition with immobilised ligand; 0.1 µM).
For `C[C@@H](c1ccc(-n2cnc3c(N)ncnc32)cc1)N1CCc2nn(C)c(Cc3ccccc3)c2C1=O`, the remaining binding was 38% (KIT; binding; competition with immobilised ligand; 0.1 µM).
For `COc1ccc2c(O[C@@H]3C[C@H]4C(=O)N[C@]5(C(=O)O)CC5/C=C\CCCCC[C@H](NC(=O)OC5CCCC5)C(=O)N4C3)cc(-c3csc(NC(=O)C(C)C)n3)nc2c1C` (stereo partly shown), the remaining binding was 100% (KIT; cell-free assay; competition with immobilised ligand; 1 µM).
For `Cc1cnc(Nc2ccc(C(=O)N3CCC(N4CCCC4)CC3)cc2)nc1-c1cc2ccccc2s1`, the remaining binding was 4.5% (KIT; binding; competition with immobilised ligand; 1 µM).
For `c1cncc(-c2cccc(Nc3nccc(NC4CCCCC4)n3)c2)c1`, the remaining binding was 1.2% (KIT V559D; binding; competition with immobilised ligand; 10 µM).
